Experimental data: ChEMBL document CHEMBL4028913, “Discovery of Novel Potent VEGFR-2 Inhibitors Exerting Significant Antiproliferative Activity against Cancer Cell Lines” (J Med Chem, 2018)
Active and inactive are the calls of the source. No cut-off for these calls is given here.

Legend:
IGROV-1 = assay: Cytotoxicity against human IGROV1 cells after 48 hrs by SRB assay; type: functional; conditions: IGROV-1, 48 h
In short: (§1)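 NCI-60 panel; cells grown in RPMI 1640 with 5% FBS and 2 mM L-glutamine, plated at 5000–40 000 cells/well by doubling time, preincubated 24 h (37 °C, 5% CO2). Drug added at five concentrations, 1-log steps from 10−4 to 10−8 M, for 48 h. Fixed with TCA, stained with 0.4% SRB, absorbance read at 515 nm. Percent growth computed against time-zero and untreated controls; GI50, TGI and LC50 derived.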

NCI-H322M = assay: Cytotoxicity against human NCI-H322M cells after 48 hrs by SRB assay; type: functional; in short: as §1
OVCAR-4 = assay: Cytotoxicity against human OVCAR4 cells after 48 hrs by SRB assay; type: functional; conditions: OVCAR-4, 48 h; in short: as §1
786-0 = assay: Cytotoxicity against human 786-0 cells after 48 hrs by SRB assay; type: functional; conditions: 786-0, 48 h; in short: as §1
SF-295 = assay: Cytotoxicity against human SF295 cells after 48 hrs by SRB assay; type: functional; conditions: SF-295, 48 h; in short: as §1
[1] = biological target: T1, Vascular endothelial growth factor receptor 2 (Homo sapiens, UniProt P35968); assay: Inhibition of VEGFR2 in human prostate cancer cells assessed as decrease in Akt activation at 10 uM relative to control
OVCAR-8 = assay: Cytotoxicity against human OVCAR8 cells after 48 hrs by SRB assay; type: functional; conditions: OVCAR-8, 48 h; in short: as §1
[2] = biological target: Tyrosine-protein kinase HCK (Homo sapiens) (UniProt P08631); assay: Inhibition of human HCK at 0.5 uM relative to control
HCC 2998 = assay: Cytotoxicity against human HCC2998 cells after 48 hrs by SRB assay; type: functional; conditions: HCC 2998, 48 h; in short: as §1
NCI-H522 = assay: Cytotoxicity against human NCI-H522 cells after 48 hrs by SRB assay; type: functional; conditions: NCI-H522, 48 h; in short: as §1
[3] = Potency index, ratio of sunitinib GI50 to test compound GI50 for human ovarian cancer cells; type: functional, Ovarian cancer cell
Melanoma cell [4] = assay: Potency index, ratio of sunitinib GI50 to test compound GI50 for human melanoma cells; type: functional
In short: (§2)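 GI50 is the concentration giving 50% reduction in net protein increase relative to control. Potency index is the reference-drug GI50 divided by the test-compound GI50.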

NCI/ADR-RES = assay: Cytotoxicity against human NCI-ADR-RES cells after 48 hrs by SRB assay; type: functional; in short: as §1
MOLT-4 = assay: Cytotoxicity against human MOLT4 cells after 48 hrs by SRB assay; type: functional; conditions: MOLT-4, 48 h; in short: as §1
UACC-257 = assay: Cytotoxicity against human UACC257 cells after 48 hrs by SRB assay; type: functional; conditions: UACC-257, 48 h
In short: (§3)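 NCI-60 panel, five doses at 1-log steps from 10−4 to 10−8 M. Cells grown in RPMI 1640 with 5% FBS and 2 mM L-glutamine, seeded at 5000–40 000 cells/well and preincubated 24 h. Tz plates were TCA-fixed at drug addition. Drug exposure 48 h at 37 °C, then TCA fixation, 0.4% SRB stain and absorbance at 515 nm. GI50 taken from percent growth relative to Tz and control.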

PC-3 = assay: Cytotoxicity against human PC3 cells after 48 hrs by SRB assay; type: functional; conditions: PC-3, 48 h; in short: as §1
MDA-MB-468 = assay: Cytotoxicity against human MDA-MB-468 cells after 48 hrs by SRB assay; type: functional; conditions: MDA-MB-468, 48 h; in short: as §1
SNB-19 = assay: Cytotoxicity against human SNB19 cells after 48 hrs by SRB assay; type: functional; conditions: SNB-19, 48 h; in short: as §1
Melanoma cell [5] = assay: Potency index, ratio of sorafenib GI50 to test compound GI50 for human melanoma cells; type: functional; in short: as §2
DU-145 = assay: Cytotoxicity against human DU145 cells after 48 hrs by SRB assay; type: functional; conditions: DU-145, 48 h; in short: as §1
HT-29 = assay: Cytotoxicity against human HT-29 cells after 48 hrs by SRB assay; type: functional; conditions: HT-29, 48 h; in short: as §1
OVCAR-5 = assay: Cytotoxicity against human OVCAR5 cells after 48 hrs by SRB assay; type: functional; conditions: OVCAR-5, 48 h; in short: as §1
[6] = biological target: TRAF2 and NCK-interacting protein kinase (Homo sapiens) (UniProt Q9UKE5); assay: Inhibition of human TNIK at 0.5 uM relative to control
MDA-MB-435 = assay: Growth inhibition of human MDA-MB-435 cells at 10 uM after 72 hrs by CellTiter-Glo assay relative to control; type: functional; conditions: MDA-MB-435, 72 h, read-out: GI
In short: (§4)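 Cells in exponential phase seeded at 2000–4000 cells/well, then exposed 72 h at 37 °C, 5% CO2 with 0.1% final DMSO. Single-point screen at 10 μM final. […] Read-out was CellTiter-Glo luminescence.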

[7] = biological target: Fibroblast growth factor receptor 2 (Homo sapiens) (UniProt P21802); assay: Inhibition of human FGFR2 at 0.5 uM relative to control
KM12 = assay: Cytotoxicity against human KM12 cells after 48 hrs by SRB assay; type: functional; conditions: KM12, 48 h; in short: as §1
K562 = assay: Cytotoxicity against human K562 cells after 48 hrs by SRB assay; type: functional; conditions: K562, 48 h; in short: as §1
HUVEC = assay: Growth inhibition of HUVEC at 10 uM after 72 hrs by CellTiter-Glo assay relative to control; type: functional; conditions: Homo sapiens, read-out: GI; in short: as §4
TK-10 = assay: Cytotoxicity against human TK10 cells after 48 hrs by SRB assay; type: functional; conditions: TK-10, 48 h; in short: as §3
[8] = biological target: T1, Vascular endothelial growth factor receptor 2
[9] = read-out: LC50 (the source's name)

T1 sequence (P35968 whole entry): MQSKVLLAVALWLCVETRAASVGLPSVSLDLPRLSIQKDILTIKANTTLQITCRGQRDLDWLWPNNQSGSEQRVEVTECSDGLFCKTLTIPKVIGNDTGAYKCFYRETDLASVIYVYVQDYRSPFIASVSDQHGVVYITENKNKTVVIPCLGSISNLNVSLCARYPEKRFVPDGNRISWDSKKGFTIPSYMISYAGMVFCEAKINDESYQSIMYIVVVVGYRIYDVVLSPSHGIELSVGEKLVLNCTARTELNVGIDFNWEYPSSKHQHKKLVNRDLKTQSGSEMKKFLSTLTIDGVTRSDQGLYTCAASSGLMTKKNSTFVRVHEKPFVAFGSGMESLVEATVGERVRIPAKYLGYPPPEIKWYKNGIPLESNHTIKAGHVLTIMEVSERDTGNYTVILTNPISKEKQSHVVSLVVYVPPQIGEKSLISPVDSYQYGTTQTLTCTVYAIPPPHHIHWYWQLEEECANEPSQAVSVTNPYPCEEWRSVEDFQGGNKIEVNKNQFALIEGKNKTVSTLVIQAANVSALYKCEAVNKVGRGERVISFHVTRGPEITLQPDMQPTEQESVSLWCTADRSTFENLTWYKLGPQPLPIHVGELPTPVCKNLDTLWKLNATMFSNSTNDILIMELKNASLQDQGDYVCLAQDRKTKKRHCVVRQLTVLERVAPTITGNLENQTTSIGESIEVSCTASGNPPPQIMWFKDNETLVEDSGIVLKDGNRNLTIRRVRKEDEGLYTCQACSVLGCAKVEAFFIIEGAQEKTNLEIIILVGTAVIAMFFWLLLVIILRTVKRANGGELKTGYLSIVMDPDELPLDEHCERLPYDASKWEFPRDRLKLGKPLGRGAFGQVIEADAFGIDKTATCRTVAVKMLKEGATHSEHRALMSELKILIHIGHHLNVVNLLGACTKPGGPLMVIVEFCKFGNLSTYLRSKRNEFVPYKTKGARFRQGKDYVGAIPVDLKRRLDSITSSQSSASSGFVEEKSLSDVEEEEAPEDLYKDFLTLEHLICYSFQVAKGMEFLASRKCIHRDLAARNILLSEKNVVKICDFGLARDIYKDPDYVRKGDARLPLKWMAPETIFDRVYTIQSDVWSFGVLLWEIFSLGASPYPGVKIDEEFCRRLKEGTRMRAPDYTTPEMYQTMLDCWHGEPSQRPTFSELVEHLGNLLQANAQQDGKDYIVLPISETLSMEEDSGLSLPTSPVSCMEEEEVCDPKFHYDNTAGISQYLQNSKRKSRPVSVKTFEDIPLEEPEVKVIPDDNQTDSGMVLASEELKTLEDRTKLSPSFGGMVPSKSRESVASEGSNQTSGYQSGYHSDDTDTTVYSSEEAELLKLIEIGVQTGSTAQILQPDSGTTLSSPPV
Sequence of Fibroblast growth factor receptor 2 (Homo sapiens) (P21802 22-821 limits assumed): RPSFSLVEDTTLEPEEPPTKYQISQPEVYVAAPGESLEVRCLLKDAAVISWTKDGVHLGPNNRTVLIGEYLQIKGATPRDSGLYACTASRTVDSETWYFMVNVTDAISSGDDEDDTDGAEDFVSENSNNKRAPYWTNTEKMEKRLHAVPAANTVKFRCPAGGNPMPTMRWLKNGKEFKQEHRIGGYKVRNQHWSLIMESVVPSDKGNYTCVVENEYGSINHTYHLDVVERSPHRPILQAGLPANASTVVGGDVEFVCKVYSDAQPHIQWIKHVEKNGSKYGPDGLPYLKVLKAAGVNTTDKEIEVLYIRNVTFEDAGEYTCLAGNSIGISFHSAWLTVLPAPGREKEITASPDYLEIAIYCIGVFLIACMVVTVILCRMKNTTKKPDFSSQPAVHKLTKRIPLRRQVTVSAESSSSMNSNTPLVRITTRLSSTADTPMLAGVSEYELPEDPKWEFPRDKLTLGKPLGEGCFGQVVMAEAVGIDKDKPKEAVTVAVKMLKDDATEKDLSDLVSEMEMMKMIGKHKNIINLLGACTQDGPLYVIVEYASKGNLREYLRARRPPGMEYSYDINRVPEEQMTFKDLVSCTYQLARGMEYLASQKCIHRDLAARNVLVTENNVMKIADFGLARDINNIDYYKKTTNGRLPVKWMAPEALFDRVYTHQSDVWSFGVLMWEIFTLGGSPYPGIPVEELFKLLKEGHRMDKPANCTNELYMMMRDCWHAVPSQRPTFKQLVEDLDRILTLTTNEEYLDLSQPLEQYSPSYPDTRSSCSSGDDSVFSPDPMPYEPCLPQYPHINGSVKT
Sequence of TRAF2 and NCK-interacting protein kinase (Homo sapiens) (Q9UKE5 whole entry, looked up): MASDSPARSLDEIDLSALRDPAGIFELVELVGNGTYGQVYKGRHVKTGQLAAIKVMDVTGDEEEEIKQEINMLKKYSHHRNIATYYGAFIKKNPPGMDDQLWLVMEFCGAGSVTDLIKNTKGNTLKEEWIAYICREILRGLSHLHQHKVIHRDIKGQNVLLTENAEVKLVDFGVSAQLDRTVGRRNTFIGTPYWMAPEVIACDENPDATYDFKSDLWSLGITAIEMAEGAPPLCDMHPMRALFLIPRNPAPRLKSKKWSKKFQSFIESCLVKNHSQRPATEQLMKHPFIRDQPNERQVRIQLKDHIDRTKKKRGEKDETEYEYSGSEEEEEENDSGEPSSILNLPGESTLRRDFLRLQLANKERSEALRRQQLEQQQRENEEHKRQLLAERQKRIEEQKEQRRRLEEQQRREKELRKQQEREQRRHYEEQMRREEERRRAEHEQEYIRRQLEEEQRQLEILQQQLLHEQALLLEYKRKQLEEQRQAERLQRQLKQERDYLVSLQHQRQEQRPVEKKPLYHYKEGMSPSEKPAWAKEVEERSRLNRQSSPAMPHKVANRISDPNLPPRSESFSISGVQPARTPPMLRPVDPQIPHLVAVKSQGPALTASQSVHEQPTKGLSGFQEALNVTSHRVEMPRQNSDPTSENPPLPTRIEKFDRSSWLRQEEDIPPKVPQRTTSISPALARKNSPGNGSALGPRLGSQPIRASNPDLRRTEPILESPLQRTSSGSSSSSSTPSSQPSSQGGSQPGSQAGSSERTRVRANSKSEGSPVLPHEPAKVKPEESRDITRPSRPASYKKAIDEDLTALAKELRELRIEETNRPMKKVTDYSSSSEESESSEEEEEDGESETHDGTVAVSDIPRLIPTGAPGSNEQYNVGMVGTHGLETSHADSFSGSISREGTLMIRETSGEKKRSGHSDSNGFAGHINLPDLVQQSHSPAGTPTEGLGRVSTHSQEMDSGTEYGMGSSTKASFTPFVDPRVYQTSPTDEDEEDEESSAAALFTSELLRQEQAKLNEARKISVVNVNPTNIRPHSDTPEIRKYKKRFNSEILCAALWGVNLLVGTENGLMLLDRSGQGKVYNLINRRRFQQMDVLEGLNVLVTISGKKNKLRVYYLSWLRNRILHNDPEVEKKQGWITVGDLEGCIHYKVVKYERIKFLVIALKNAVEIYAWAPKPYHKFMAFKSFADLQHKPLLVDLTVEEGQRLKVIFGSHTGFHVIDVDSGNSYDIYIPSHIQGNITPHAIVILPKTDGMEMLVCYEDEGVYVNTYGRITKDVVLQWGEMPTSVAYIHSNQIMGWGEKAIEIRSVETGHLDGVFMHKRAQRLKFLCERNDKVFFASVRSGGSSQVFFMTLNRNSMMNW
Sequence of Tyrosine-protein kinase HCK (Homo sapiens) (P08631 2-526 limits assumed): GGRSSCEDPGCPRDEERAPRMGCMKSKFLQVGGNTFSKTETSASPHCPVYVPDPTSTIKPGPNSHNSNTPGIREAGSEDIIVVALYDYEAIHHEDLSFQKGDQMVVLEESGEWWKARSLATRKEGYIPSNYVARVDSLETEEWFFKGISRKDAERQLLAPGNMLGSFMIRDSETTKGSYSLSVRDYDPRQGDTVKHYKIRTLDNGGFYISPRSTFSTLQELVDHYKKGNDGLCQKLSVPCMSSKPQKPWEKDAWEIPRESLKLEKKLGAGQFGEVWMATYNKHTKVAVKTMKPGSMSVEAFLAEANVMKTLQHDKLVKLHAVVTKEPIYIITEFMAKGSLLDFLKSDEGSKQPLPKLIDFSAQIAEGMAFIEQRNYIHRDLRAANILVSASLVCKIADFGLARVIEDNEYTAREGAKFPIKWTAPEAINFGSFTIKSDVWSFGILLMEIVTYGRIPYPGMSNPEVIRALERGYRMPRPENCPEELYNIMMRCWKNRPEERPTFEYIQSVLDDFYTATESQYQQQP

COc1cc2ncnc(Oc3ccc(NC(=O)Nc4ccc(CN5CCOCC5)c(C(F)(F)F)c4)c4ccccc34)c2cc1OC
GI50 (IGROV-1): 0.52 µM
TGI (IGROV-1): 3.63 µM
CC50 (IGROV-1; [9]): > 100 µM
GI50 (NCI-H322M): 0.56 µM
TGI (NCI-H322M): 15.1 µM
CC50 (NCI-H322M; [9]): 93.3 µM
GI50 (OVCAR-4): 0.12 µM
TGI (OVCAR-4): 10.5 µM
CC50 (OVCAR-4; [9]): 35.5 µM
GI50 (786-0): 0.79 µM
TGI (786-0): 5.37 µM
CC50 (786-0; [9]): 26.9 µM
GI50 (SF-295): 1.23 µM
TGI (SF-295): 6.03 µM
CC50 (SF-295; [9]): 30.9 µM
inhibition [1]: < 20%
GI50 (OVCAR-8): 0.4 µM
TGI (OVCAR-8): 9.55 µM
CC50 (OVCAR-8; [9]): > 100 µM
inhibition [2]: Active
GI50 (HCC 2998): 5.25 µM
TGI (HCC 2998): 20.9 µM
CC50 (HCC 2998; [9]): 75.9 µM
GI50 (NCI-H522): 0.31 µM
TGI (NCI-H522): 3.8 µM
CC50 (NCI-H522; [9]): > 100 µM
RatioGI50 [3]: 5 - 7.7
RatioGI50 (Melanoma cell [4]): 1.1 - 3.7
GI50 (NCI/ADR-RES): 0.76 µM
TGI (NCI/ADR-RES): 58.9 µM
CC50 (NCI/ADR-RES; [9]): > 100 µM
GI50 (MOLT-4): 0.19 µM
TGI (MOLT-4): 1.82 µM
CC50 (MOLT-4; [9]): > 100 µM
GI50 (UACC-257): 0.79 µM
TGI (UACC-257): 3.98 µM
CC50 (UACC-257; [9]): 47.9 µM
GI50 (PC-3): 1.78 µM
TGI (PC-3): 12.6 µM
CC50 (PC-3; [9]): > 100 µM
GI50 (MDA-MB-468): 0.23 µM
TGI (MDA-MB-468): 2.82 µM
CC50 (MDA-MB-468; [9]): 72.4 µM
GI50 (SNB-19): 2.57 µM
TGI (SNB-19): 14.1 µM
CC50 (SNB-19; [9]): 43.6 µM
RatioGI50 (Melanoma cell [5]): 1.6 - 2.9
GI50 (DU-145): 1.55 µM
TGI (DU-145): 13.2 µM
CC50 (DU-145; [9]): 44.7 µM
GI50 (HT-29): 0.45 µM
TGI (HT-29): 13.2 µM
CC50 (HT-29; [9]): > 100 µM
GI50 (OVCAR-5): 1.07 µM
TGI (OVCAR-5): 10.5 µM
CC50 (OVCAR-5; [9]): > 100 µM
inhibition [6]: Active
inhibition of growth at 10 µM (MDA-MB-435): 98.4%
inhibition [7]: > 96%
GI50 (KM12): 0.2 µM
TGI (KM12): 2.51 µM
CC50 (KM12; [9]): > 100 µM
GI50 (K562): < 0.01 µM
TGI (K562): 1.12 µM
CC50 (K562; [9]): 95.5 µM
inhibition of growth at 10 µM (HUVEC): 97.1%
GI50 (TK-10): 0.38 µM
TGI (TK-10): 5.89 µM
CC50 (TK-10; [9]): 35.5 µM
IC50 [8]: 0.0334 µM
